Bioassay records: PubChem BioAssay, SRMLSC
HUVEC inhibit: human endothelial cell proliferation inhibition. 86,000 compounds, 1.1% hits. viability, % at 10 µM (by protocol). AID 648. HUVEC proliferation, CellTiter-Glo luminescence, 72 h; stronger effect = lower value;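 active = viability at or below 30%; inactive = viability above 30%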;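 also: 100% = median luminescence of DMSO-only cell control wells on each plate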
H69AR inhibit: growth inhibitors of human H69AR lung tumor cells. H69AR lung tumor viability, ATP luminescence, 72 h; stronger effect = lower value. viability, % at 10 µM. 85,000 compounds, 6% hits;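 active = viability at or below 40%; inactive = viability above 40%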;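 also: multidrug resistant small cell line overexpressing MRP-1 efflux transporter; 100% = mean luminescence of untreated control wells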
HCT116 PTEN-null: growth suppressors of cells with PTEN tumor suppressor deletion. HCT116 PTEN-null viability, CellTiter-Glo, 60 h; stronger effect = lower value. viability, % at 10 µM. 140,000 compounds, 1.2% hits;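 active = viability at or below a set limit, 4 SD under the median of all tested compounds, cut at about 3.7% in these data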;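 also: PTEN knockout HCT116 line with beta catenin targeted HCT116 as companion control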
Lung fibro prol: blocks proliferation of human lung fibroblasts; LL 47 human lung fibroblast viability, ATP luminescence; stronger effect = lower value; viability, % at 10 µM; 85,000 compounds, 1.1% hits; AID 719;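 active = viability at or below 50% in the single dose screen; inactive = viability above 50%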;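 also: compound exposure lasted 72 h before the ATP readout; 100% = median luminescence of untreated cell-only wells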
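Material: human LL 47 lung fibroblast cells; quantity: 1,150 cells/well; medium: IMEM plus 15% FBS; doses: 0.1% DMSO in all compound wells; timing: overnight attachment after seeding, then 72 h compound exposure at 37 °C; detection: CellTiter-Glo luminescence; measure: % viability of median cell-only signal; controls: cell-only wells, no compound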
bCat KO growth: beta-catenin-lacking colon tumor cell growth suppression. HCT116 beta-catenin knockout viability, CellTiter-Glo, 60 h; stronger effect = lower value. 140,000 compounds, 1.5% hits. AID 818. viability, % at 10 µM;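 active = viability at or under a set limit, the compound median less 4 SD, cut at about 6% in these data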;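 also: 0% = Hyamine 1622 control at 20 µM and 100% = untreated cell control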
An asterisk follows results filed as active; / = no result shown. The entries come from a sample that favours hits as a whole.

SMILES	HUVEC inhibit	H69AR inhibit	HCT116 PTEN-null	Lung fibro prol	bCat KO growth
Oc1ccc(-c2[nH]ncc2-c2ccc(Cl)cc2)c(O)c1	56	99	67	88	76
COC(=O)c1cc(NC(=O)CC2SCCNC2=O)cc(C(=O)OC)c1 (centres undefined)	103	86	107	108	104
CC(C)CCn1c(SCCN2CCOCC2)nc2c1c(=O)[nH]c(=O)n2C	93	86	89	92	98
COc1cccc(C(=O)Oc2ccccc2/C=C\C(=O)c2cc3ccccc3o2)c1	/	/	1.1*	/	2.2*
Nc1nonc1C(=O)NCCNS(=O)(=O)c1ccc(F)cc1	/	/	91	/	91
COc1ccccc1N1CCN(Cc2nc(N)nc(Nc3ccc(C)cc3)n2)CC1	86	3.0*	52	91	61
Cc1c(C(=O)Nc2ccc3oc(-c4cccnc4)nc3c2)oc2ccccc12	37	3.4*	75	15*	79
O=C(Cn1nnc(-c2ccccc2)n1)OC1CCOC1=O (centres undefined)	94	98	100	100	104
CCOc1cc(/C=C(\C#N)c2[nH]nc(N)c2C#N)ccc1O	64	37*	84	82	79
COc1ccc(-n2cc(-c3ccccc3)c3c(N4CCN(CCO)CC4)ncnc32)cc1	30*	58	18	74	33
COc1cc(-c2nnc(SCc3cc(=O)oc4cc(C)ccc34)o2)cc(OC)c1OC	85	79	81	91	86
O=[N+]([O-])c1c(NCCCO)cc(Sc2ccc(Cl)cc2)c2nonc12	/	/	1.2*	/	1.5*
Cc1cccc(C(=O)N2CCN(c3ncnc4c3cnn4-c3ccccc3)CC2)c1	92	74	68	98	72
N#CC1=C(SCC(=O)c2ccccc2)NC2=C(C(=O)CCC2)C1c1ccco1 (centres undefined)	44	16*	9	64	12
Cn1c(C(=O)NCCCN2CCN(c3ccccc3F)CC2)cc2c(=O)n(C)c3ccccc3c21	42	28*	4	43*	1.7*
O=C(NCc1ccc2c(c1)OCO2)C1CCC(CNS(=O)(=O)c2cccc3nsnc23)CC1 (centres undefined)	59	96	96	44*	85
Cc1ccsc1C(=O)OCC(=O)Nc1c(Cl)cccc1C(F)(F)F	/	/	87	/	76
O=C(NCCCn1ccnc1)Nc1cccc2ccccc12	96	95	100	101	97
COc1ccc(C(c2nnnn2CC2CCCO2)N2CCN(c3ccccc3)CC2)cc1 (centres undefined)	/	/	100	/	99
CCOc1cc(/C=N\NC(=O)Cn2nc([N+](=O)[O-])cc2C)ccc1OCc1cccc2ccccc12	44	16*	50	102	59
CCn1ncc(C(=O)Nc2cc(C)on2)c1C	/	/	95	/	104
CCCCn1c(=N)n(CC(O)COc2ccc(C)cc2)c2ccccc21 (centres undefined)	83	7.4*	1.7*	72	2.0*
CC1CCCN(c2oc(-c3cccc4ccccc34)nc2C#N)C1 (centres undefined)	96	95	95	47*	89
Cc1ccc(OCC(O)Cn2c(=N)n(CCN3CCCCC3)c3ccccc32)cc1 (centres undefined)	/	/	2.9*	/	2.3*
O=C1c2[nH]nc(-c3ccccc3O)c2C(c2ccccc2F)N1Cc1ccco1 (centres undefined)	53	4.5*	28	77	43
SMILES	HUVEC inhibit	H69AR inhibit	HCT116 PTEN-null	Lung fibro prol	bCat KO growth
COc1cccc2cc(-c3nnc(SCC(=O)Nc4cc(C(F)(F)F)ccc4Cl)n3N)oc12	69	7.6*	45	88	51
COc1cc2cc(CN(Cc3ccc4c(c3)OCO4)C(=O)c3ccco3)c(=O)[nH]c2cc1OC	87	52	/	100	/
O=C(CSc1nc2c(cnn2-c2ccccc2)c(=O)[nH]1)c1ccc(Cl)cc1	88	36*	103	98	93
CN(C)S(=O)(=O)c1ccc2oc(SCC(N)=O)nc2c1	/	/	111	/	94
Cc1cccc(CN2C(=O)N/C(=C/c3ccc(C)s3)C2=O)c1	/	/	46	/	44
COc1ccc(OCc2nc(N)nc(Nc3ccccc3OC)n2)cc1	95	2.2*	86	77	76
COc1ccccc1NC(=O)C1C2C=CC(O2)C1C(=O)O (centres undefined)	92	93	97	50*	92
CCOC(=O)c1sc(NC(=O)CSc2nc3c(cc2C#N)CCCCCC3)c(C#N)c1C	30	/	16	77	22
O=C(Nc1ccc2oc(-c3ccccc3)nc2c1)c1ccncc1	115	95	82	101	78
CC(=O)NC(O)C(=O)c1ccccc1 (centres undefined)	/	/	97	/	105
COc1ccc2cc(C(c3nnnn3Cc3ccc(F)cc3)N3CCCCCC3)c(=O)[nH]c2c1 (centres undefined)	92	37*	99	98	95
O=C(Nc1ccccc1)N1CCN(Cc2ccc3c(c2)OCO3)CC1	98	94	86	94	92
CCC1=Nc2cc(C(=O)NCCCOC(C)C)ccc2Sc2ccccc21	59	26*	90	56	88
COc1ccccc1C(=O)N/C(N)=N/c1nc2ccccc2o1	59	15*	80	102	92
COC(=O)Nc1nc2c(s1)CCCC2	89	98	1.0*	96	1.1*
CCOC(=O)c1c(-c2ccc(C)o2)csc1NC(=O)CSc1nncs1	89	31*	92	97	100
COc1ccc2[nH]c(C)c(CCN(Cc3cccs3)C(=S)Nc3ccccc3)c2c1	76	69	55	93	60
Cn1c(=O)c(C(=O)Nc2ccccn2)c(O)c2ccccc21	103	19*	12	55	15
CCNc1ccc(C(=O)OCC)cc1NC(=O)c1cccc(N(C)C)c1	50	22*	16	51	17
OCCN1CCN(C(c2cccs2)c2ccc3cccnc3c2O)CC1 (centres undefined)	57	40	10	58	14
Cc1cc(N2CCN(c3ccccc3)CC2)nc(-c2ccccc2O)n1	108	88	56	102	72
COc1ccc(CCn2c(SCC(=O)Nc3cc(C)on3)nc3ccsc3c2=O)cc1OC	100	69	71	79	71
Cc1occc1-c1nnc(SCC(=O)Nc2ccc3c(c2)OCO3)n1CC1CCCO1 (centres undefined)	99	85	87	96	86
CCOc1ccc(C(=O)NCC(=O)OCC(=O)N2CCCCC2)cc1	/	/	105	/	97
CC(=O)Oc1c(S(=O)(=O)c2ccc(C)cc2)c(C)nn1C(C)(C)C	108	91	100	102	104
